Experimental data taken from ChEMBL document CHEMBL5036324 (J Med Chem, 2021).
Values after ≈ are worked out from the molar mass of the structure shown. Active and inactive are the calls of the source. No cut-off for these calls is given here.

Tests used:
[1] = Subacute toxicity in BALB/c mouse assessed as pathological changes in heart at 15 mg/kg, ip administered as single dose by H and E staining based microscopic analysis; assay type: organism-based; conditions: in vivo
Procedure, shortened: (§1)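 Subacute toxicity study in BALB/c mice given ip TLR7/8 agonist. Tissues from treated and control mice were examined by hematoxylin and eosin staining.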

[2] = Aqueous solubility of compound; assay type: physicochemical
[3] = Acute toxicity in BALB/c mouse assessed as decrease in locomotor activity at 15 to 80 mg/kg, ip administered as single dose measured after 24 hrs; assay type: organism-based; conditions: in vivo, dose 15-80 mg/kg
[4] = Acute toxicity in BALB/c mouse assessed as white discharge from eyes at 15 to 80 mg/kg, ip administered as single dose measured after 24 hrs; assay type: organism-based; conditions: in vivo, dose 15-80 mg/kg
[5] = Acute toxicity in BALB/c mouse assessed as mild diarrhea at 15 to 80 mg/kg, ip administered as single dose; assay type: organism-based; conditions: in vivo, dose 15-80 mg/kg
[6] = tested on: CT26; experiment: Antitumor activity against mouse CT26 cells implanted in BALB/c mouse assessed as reduction in tumor volume at 25 ug, ip administered once a week in presence of anti-PD-1 antibodies and measured every 3 days for 23 days; assay type: functional, organism-based; conditions: dose 25.0 µg, time 23.0 day
Procedure, shortened: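 Subcutaneous CT26 tumours were grown in BALB/c mice, with cells cultured in DMEM/10% FBS. At a mean tumour size of 100 mm³, mice were randomised (n = 5/group). Agonist was given ip once weekly; anti-PD-1 or IgG isotype was given ip at 200 μg twice weekly. Tumour volume (V = 1/2ab²) was measured every 3 days. Mice were euthanised at 2000 mm³.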

[7] = target: T1, Toll-like receptor 8 (Homo sapiens) (UniProt Q9NR97); experiment: Agonist activity at human TLR8 expressed in HEK-Blue hTLR8 cells assessed as activation of NFkappaB incubated for 6 to 16 hrs by SEAP reporter gene based assay; assay type: cell-based; conditions: filed as agonist, time 6-16 hrs
T1 sequence (whole entry): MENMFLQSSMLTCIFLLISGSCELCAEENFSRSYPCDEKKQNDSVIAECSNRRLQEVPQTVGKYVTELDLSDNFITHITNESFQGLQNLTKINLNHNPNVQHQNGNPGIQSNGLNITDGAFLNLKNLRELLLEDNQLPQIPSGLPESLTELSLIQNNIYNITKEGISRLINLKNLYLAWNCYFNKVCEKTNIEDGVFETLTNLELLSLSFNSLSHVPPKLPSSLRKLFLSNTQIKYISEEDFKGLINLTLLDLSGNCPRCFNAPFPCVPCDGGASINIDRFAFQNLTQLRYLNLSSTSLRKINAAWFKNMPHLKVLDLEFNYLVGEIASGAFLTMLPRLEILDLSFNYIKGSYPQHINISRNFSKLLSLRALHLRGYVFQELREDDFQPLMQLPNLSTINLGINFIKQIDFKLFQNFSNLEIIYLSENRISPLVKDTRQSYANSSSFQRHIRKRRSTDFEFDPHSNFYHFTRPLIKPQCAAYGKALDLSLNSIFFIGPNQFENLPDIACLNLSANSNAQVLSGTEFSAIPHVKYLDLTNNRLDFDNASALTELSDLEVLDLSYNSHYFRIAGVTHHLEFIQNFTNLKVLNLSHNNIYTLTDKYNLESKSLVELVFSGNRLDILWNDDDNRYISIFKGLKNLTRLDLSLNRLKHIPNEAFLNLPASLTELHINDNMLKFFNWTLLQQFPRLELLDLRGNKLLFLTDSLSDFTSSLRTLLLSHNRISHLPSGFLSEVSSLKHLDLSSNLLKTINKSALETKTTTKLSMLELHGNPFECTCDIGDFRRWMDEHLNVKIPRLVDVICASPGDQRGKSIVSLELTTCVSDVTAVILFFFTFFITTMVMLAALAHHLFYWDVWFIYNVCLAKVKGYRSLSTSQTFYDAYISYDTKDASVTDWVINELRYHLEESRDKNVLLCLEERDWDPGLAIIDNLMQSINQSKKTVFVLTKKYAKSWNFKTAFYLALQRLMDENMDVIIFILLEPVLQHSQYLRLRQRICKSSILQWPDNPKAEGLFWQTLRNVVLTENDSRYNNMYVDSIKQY
Procedure, shortened: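 HEK293-derived SEAP reporter cells stably expressing the matching human TLR (2, 3, 4, 7, 8 or 9), kept under selection antibiotics. SEAP is driven by an NF-κB/AP-1-inducible promoter. HEK-Blue Null2-k (no TLR7/8) serves as the parental line. Cells were given escalating concentrations of stimuli for 6−16 h, then SEAP was read with HEK-Blue detection at 620 nm.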

[8] = Subacute toxicity in BALB/c mouse assessed as pathological changes in lung at 15 mg/kg, ip administered as single dose by H and E staining based microscopic analysis; assay type: organism-based; conditions: in vivo; procedure, shortened: as §1
[9] = Induction of phospholipidosis in human HepG2 cells assessed as intracellular accumulation of phospholipids at 3 uM incubated for 48 hrs by […] staining based fluorescence microscopic analysis; assay type: cell-based; conditions: hepg2, 48 h
Procedure, shortened: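 HepG2 cells were screened in vitro for phospholipidosis using HCS LipidTOX Red phospholipidosis detection reagent. Compound was tested at 3 μM and compared with a vehicle group.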

[10] = Acute toxicity in BALB/c mouse assessed as white discharge from eyes at 15 to 80 mg/kg, ip administered as single dose; assay type: organism-based; conditions: in vivo, dose 15-80 mg/kg
[11] = Acute toxicity in BALB/c mouse assessed as decrease in locomotor activity at 15 to 80 mg/kg, ip administered as single dose; assay type: organism-based; conditions: in vivo, dose 15-80 mg/kg
[12] = target: T2, TLR7 and TLR8 (Homo sapiens) (UniProt Q9NYK1+Q9NR97); experiment: Agonist activity at human TLR7/8 expressed in human PBMC cells assessed as induction of IFN-alpha production at 0.5 ug/ml incubated for 24 hrs by multiplexed immunoassay; assay type: cell-based; conditions: filed as agonist, dose 0.5 µg/ml
T2 sequence (Q9NYK1 whole entry, looked up, one chain of several): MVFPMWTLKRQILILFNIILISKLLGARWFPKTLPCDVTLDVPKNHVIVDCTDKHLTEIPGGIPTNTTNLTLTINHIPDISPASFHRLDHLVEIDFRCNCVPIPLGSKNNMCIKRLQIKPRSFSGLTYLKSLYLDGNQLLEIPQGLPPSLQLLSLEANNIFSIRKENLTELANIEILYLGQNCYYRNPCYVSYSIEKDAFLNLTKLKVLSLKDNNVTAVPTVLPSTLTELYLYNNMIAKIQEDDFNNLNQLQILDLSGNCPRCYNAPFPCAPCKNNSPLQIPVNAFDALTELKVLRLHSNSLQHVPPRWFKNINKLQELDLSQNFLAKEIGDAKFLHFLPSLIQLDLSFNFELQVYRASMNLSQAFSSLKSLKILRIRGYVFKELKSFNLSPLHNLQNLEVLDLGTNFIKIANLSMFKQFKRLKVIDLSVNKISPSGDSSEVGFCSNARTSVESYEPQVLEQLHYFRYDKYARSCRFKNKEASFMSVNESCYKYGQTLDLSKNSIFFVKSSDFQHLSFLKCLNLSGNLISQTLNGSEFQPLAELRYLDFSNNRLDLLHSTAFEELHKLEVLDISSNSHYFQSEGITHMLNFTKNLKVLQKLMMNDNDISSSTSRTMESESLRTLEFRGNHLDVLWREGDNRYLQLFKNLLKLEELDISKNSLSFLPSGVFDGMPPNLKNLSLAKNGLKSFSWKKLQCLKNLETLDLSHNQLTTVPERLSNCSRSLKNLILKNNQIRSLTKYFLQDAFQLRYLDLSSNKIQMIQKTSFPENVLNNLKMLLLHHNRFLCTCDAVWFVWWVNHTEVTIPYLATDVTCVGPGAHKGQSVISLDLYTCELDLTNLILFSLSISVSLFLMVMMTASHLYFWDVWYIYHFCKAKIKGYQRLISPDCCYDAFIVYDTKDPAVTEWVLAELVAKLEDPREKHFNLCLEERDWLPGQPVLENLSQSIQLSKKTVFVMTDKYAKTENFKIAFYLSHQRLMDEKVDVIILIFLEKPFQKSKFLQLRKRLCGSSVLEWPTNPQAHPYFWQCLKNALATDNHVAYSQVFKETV
Procedure, shortened: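 PBMCs from five healthy donors, at 3.0 × 10⁶ cells/mL, received one compound concentration for 24 h. Cytokines in centrifuged supernatants were measured in duplicate with a multiplex magnetic bead cytokine panel.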

[13] = target: T2, TLR7 and TLR8 (Homo sapiens); experiment: Agonist activity at human TLR7/8 expressed in human PBMC cells assessed as induction of VEGF secretion incubated for 12 hrs by multiplexed immunoassay; assay type: cell-based; conditions: filed as agonist
Procedure, shortened: (§2)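 Healthy-volunteer PBMCs from a single donor were isolated by Ficoll−Hypaque gradient and plated at 2.0 × 10⁶ cells/mL. They were stimulated for 12 h with escalating compound concentrations. Supernatants were assayed in duplicate on a 41-analyte magnetic bead cytokine/chemokine panel read by Luminex. EC_max is the concentration giving maximal cytokine induction.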

[14] = Acute toxicity in BALB/c mouse assessed as body weight loss at 60 mg/kg, ip administered as single dose relative to control; assay type: organism-based; conditions: in vivo
[15] = target: hERG (KCNH2) (Homo sapiens, UniProt Q12809); experiment: Inhibition of hERG expressed in HEK293 cells at 10 uM relative to control; assay type: cell-based; conditions: HEK293 cells expressing hERG
hERG (KCNH2), sequence (Q12809 whole entry): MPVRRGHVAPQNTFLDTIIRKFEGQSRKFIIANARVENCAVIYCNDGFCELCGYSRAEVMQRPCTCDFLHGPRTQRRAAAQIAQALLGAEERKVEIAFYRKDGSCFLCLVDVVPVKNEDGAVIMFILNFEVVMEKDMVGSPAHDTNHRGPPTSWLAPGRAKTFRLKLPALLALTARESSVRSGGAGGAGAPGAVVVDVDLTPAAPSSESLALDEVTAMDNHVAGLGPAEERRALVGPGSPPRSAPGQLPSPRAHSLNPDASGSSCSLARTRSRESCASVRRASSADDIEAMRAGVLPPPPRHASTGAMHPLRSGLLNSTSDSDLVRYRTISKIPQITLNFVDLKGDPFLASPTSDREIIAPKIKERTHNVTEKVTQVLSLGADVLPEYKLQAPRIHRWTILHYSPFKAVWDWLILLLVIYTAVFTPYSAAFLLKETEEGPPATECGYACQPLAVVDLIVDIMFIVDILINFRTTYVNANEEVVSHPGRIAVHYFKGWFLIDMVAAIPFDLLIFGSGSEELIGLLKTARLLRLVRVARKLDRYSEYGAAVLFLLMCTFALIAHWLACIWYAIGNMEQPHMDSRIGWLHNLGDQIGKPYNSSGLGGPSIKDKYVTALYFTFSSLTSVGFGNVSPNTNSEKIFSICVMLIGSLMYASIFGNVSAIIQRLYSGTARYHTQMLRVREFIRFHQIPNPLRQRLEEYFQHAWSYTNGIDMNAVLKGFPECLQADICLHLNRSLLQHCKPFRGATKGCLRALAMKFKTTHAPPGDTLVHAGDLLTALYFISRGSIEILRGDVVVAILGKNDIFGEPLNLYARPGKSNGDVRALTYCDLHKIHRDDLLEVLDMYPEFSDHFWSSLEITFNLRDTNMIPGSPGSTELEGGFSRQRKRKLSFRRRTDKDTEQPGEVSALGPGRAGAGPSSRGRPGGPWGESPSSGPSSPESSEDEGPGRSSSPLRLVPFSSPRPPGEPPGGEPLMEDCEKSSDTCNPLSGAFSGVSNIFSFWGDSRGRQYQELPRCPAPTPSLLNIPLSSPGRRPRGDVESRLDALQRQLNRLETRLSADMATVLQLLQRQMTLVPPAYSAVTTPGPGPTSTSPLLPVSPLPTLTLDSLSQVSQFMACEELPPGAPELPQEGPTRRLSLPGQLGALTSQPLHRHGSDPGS

[16] = target: T2, TLR7 and TLR8 (Homo sapiens); experiment: Agonist activity at human TLR7/8 expressed in human PBMC cells assessed as induction of INF-gamma production by measuring concentration required to induce maximal response incubated for 12 hrs by multiplexed immunoassay; assay type: cell-based; conditions: filed as agonist; procedure, shortened: as §2

## COCCNc1nc(N)nc2ccc(Cc3ccc(CN(C)C)cc3)nc12
[1]
  Activity: Non-Toxic
[2]
  solubility: 1030 µg/mL (≈ 2810 µM)
[3]
  Activity: Non-Toxic
[4]
  Activity: Non-Toxic
[5]
  Activity: Toxic
[6]
  Activity: Active
[7]
  Activity: Active
[8]
  Activity: Non-Toxic
[9]
  Activity: Non-Toxic
[10]
  Activity: Toxic
[11]
  Activity: Toxic
[12]
  Activity: Active
[13]
  Activity: Active
[14]
  Activity: 15.3%
[15]
  inhibition at 10 µM: 14.8%

## CCCCNc1nc(N)nc2ccc(Cc3ccc(CN(C)C)cc3)nc12
[1]
  Activity: Non-Toxic
[2]
  solubility: 45 µg/mL (≈ 123 µM)
[3]
  Activity: Non-Toxic
[4]
  Activity: Non-Toxic
[5]
  Activity: Toxic
[7]
  Activity: Active
[8]
  Activity: Non-Toxic
[9]
  Activity: Non-Toxic
[10]
  Activity: Toxic
[11]
  Activity: Toxic
[12]
  Activity: Active
[16]
  ECmax: 0.1 µg/mL
[13]
  Activity: Active
[14]
  Activity: 17.6%
[15]
  inhibition at 10 µM: 89.3%
